In ChEMBL document CHEMBL3785019, “Dihydropyrazole derivatives as telomerase inhibitors: Structure-based design, synthesis, SAR and anticancer evaluation in vitro and in vivo” (Eur J Med Chem, 2016):
Active and inactive are the calls of the source. No cut-off for these calls is given here.

Legend:
Bcap37 = assay: Cytotoxicity against human Bcap37 cells after 48 hrs by MTT assay; assay type: functional, cell-based
How it was run: (§1)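 Tumor cells in log phase in RPMI 1640 + 10% FBS, seeded at 3×10^4 cells mL-1 and incubated 24 h (37 °C, 5% CO2). Test samples added at pre-set concentrations (6 wells each), doxorubicin as reference; 48 h exposure. MTT (2.5 mg·mL-1 in PBS) added for 4 h, formazan dissolved in DMSO, A570 read.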

[1] = target: T1, Telomerase reverse transcriptase (Homo sapiens, UniProt O14746); assay: Inhibition of telomerase in human MGC-803 cells after 24 hrs by TRAP-PCR-ELISA assay; assay type: cell-based
T1 sequence (O14746 whole entry): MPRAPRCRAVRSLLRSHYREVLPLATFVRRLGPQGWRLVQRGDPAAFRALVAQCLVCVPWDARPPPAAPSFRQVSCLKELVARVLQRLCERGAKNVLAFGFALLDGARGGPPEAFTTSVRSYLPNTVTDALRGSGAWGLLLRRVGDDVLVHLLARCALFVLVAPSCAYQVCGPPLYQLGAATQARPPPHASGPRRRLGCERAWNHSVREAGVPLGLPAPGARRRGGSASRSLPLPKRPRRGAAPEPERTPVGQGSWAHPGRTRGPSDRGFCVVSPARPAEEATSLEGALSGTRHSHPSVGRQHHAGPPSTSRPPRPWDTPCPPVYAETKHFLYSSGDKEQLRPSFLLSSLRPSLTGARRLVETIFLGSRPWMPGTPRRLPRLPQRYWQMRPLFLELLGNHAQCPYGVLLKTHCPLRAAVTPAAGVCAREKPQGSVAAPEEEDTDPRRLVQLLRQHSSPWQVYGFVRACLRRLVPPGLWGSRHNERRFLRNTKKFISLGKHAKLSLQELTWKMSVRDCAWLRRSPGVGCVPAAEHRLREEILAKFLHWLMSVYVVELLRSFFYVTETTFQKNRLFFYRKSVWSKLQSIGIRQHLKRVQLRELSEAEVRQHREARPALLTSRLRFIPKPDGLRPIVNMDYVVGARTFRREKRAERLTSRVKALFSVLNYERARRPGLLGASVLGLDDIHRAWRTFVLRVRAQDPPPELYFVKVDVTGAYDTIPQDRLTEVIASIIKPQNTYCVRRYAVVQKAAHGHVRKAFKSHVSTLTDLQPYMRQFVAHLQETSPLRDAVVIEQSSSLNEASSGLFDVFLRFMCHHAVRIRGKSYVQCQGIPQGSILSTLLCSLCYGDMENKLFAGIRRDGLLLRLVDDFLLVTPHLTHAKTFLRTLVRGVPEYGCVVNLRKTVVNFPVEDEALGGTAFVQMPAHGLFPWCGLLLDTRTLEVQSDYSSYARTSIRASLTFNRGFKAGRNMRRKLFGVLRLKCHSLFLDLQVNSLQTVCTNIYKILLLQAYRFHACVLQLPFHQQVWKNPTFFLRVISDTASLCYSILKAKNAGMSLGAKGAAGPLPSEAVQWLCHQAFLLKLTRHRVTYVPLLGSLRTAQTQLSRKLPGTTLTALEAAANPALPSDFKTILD
How it was run: (§2)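 Cells lysed in RIPA on ice for 30 min; extract incubated with TRAP mix at 25 °C for 30 min, then 35 PCR cycles. Products hybridized to DIG probe, captured on streptavidin, detected with peroxidase anti-DIG at 490 nm; mean±SD.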

[2] = Cytotoxicity against human PC3 cells after 48 hrs by MTT assay; assay type: functional, cell-based, PC-3; how it was run: as §1
HepG2 = assay: Cytotoxicity against human HepG2 cells after 48 hrs by MTT assay; assay type: functional, cell-based; how it was run: as §1
[3] = Cytotoxicity against human MGC803 cells after 48 hrs by MTT assay; assay type: functional, cell-based, MGC-803; how it was run: as §1
[4] = Cytotoxicity against human GES-1 cells after 48 hrs by MTT assay; assay type: cell-based; details: GES1, 48 h
How it was run: (§3)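 Human normal gastric mucosa GES-1 and liver L-02 cells; MTT assay; IC50 expressed in mM as mean of triplicate experiments.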

[5] = Cytotoxicity against human L02 cells after 48 hrs by MTT assay; assay type: cell-based; details: L02, 48 h; how it was run: as §3
[6] = target: T1, Telomerase reverse transcriptase; assay: Inhibition of telomerase in human MGC-803 cells upto 60 uM after 24 hrs by TRAP-PCR-ELISA assay; assay type: cell-based; how it was run: as §2
[7] = Homo sapiens, Bcap37, 48 h, read-out: IC50
[8] = Homo sapiens, PC-3, 48 h, read-out: IC50
[9] = Homo sapiens, HepG2, 48 h, read-out: IC50
[10] = Homo sapiens, MGC-803, 48 h, read-out: IC50

Row | SMILES | IC50 (Bcap37; bcap37) | IC50 [1] | IC50 ([2]; pc-3) | IC50 (HepG2; hepg2) | IC50 ([3]; mgc-803) | IC50 (Bcap37; [7]) | IC50 [2, 8] | IC50 (HepG2; [9]) | IC50 [3, 10] | IC50 [4] | IC50 [5] | inhibition [6]
1 | O=C(CN1CCC(c2ccccc2)CC1)N1N=C(c2cc3ccccc3oc2=O)CC1c1ccccc1 (stereo unspecified) | Not Active | 35.7 µM | Not Active | Not Active | Not Active |  |  |  |  |  |  | 
2 | CCC(=O)N1N=C(C)CC1c1cc(Br)cc(Br)c1O (stereo unspecified) |  | 18.1 µM |  |  |  | 40.1 µM | 28.6 µM | 41.4 µM | 38.6 µM |  |  | 
3 | CC1=NN(C(=O)CCl)C(c2cc(Br)cc(Br)c2O)C1 (stereo unspecified) |  | 3.68 µM |  |  |  | 51.1 µM | 5.82 µM | 3.35 µM | 4.91 µM |  |  | 
4 | CCCCCCN(CCCCCC)CC(=O)N1N=C(c2cc3ccccc3oc2=O)CC1c1ccccc1C(F)(F)F (stereo unspecified) |  | 4.77 µM |  |  |  | 12.2 µM | 6.03 µM | 12 µM | 6.87 µM |  |  | 
5 | CCCN(CCC)CC(=O)N1N=C(C)CC1c1cc(Br)ccc1O (stereo unspecified) |  | 9.94 µM |  |  |  | 15.3 µM | 19 µM | 9.81 µM | 20.2 µM |  |  | 
6 | CCNCC(=O)N1N=C(c2cc3ccccc3oc2=O)CC1c1ccccc1 (stereo unspecified) |  | 6.68 µM |  |  |  | 6.49 µM | 5.58 µM | 30.6 µM | 26.6 µM |  |  | 
7 | CC(=O)Oc1ccccc1C1CC(C)=NN1C(=O)CCl (stereo unspecified) |  | 1.27 µM |  |  |  | 6.81 µM | 3.58 µM | 2.52 µM | 3.01 µM | 1.84 mM | 2.53 mM | 
8 | CC(=O)Oc1ccccc1C1CC(C)=NN1C(=O)CN1CCC(O)CC1 (stereo unspecified) |  | 5.69 µM |  |  |  | 9.8 µM | 25.6 µM | 12.3 µM | 3.51 µM | 2.51 mM | 2.23 mM | 
9 | CC1=NN(C(=O)COc2ccc(Cl)cc2)C(c2ccccc2O)C1 (stereo unspecified) | Not Active | 54.4 µM |  | Not Active | Not Active |  | 38.8 µM |  |  |  |  | 
10 | O=C(CN1CCOCC1)N1N=C(c2cc3ccccc3oc2=O)CC1c1ccccc1C(F)(F)F (stereo unspecified) |  | 3.03 µM |  |  |  | 14.2 µM | 12.1 µM | 21 µM | 10 µM |  |  | 
11 | CC(=O)Oc1ccccc1C1CC(C)=NN1C(=O)CN1CCCCC1 (stereo unspecified) |  | 2.12 µM |  |  |  | 12.8 µM | 4.07 µM | 19 µM | 4.89 µM |  |  | 
12 | CC(=O)Oc1ccccc1C1CC(C)=NN1C(=O)CN1CCC(C(C)=O)CC1 (stereo unspecified) |  | 3.54 µM |  |  |  | 20.1 µM | 6.8 µM | 7.8 µM | 4.12 µM |  |  | 
13 | CC(=O)Oc1ccccc1C1CC(C)=NN1C(=O)CN1CCCC1 (stereo unspecified) |  | 6.3 µM |  |  |  | 5.21 µM | 6.21 µM | 5.09 µM | 6.51 µM |  |  | 
14 | CC1=NN(C(=O)CN2CCCC2)C(c2ccccc2O)C1 (stereo unspecified) |  | 5.44 µM |  |  |  | 5.35 µM | 6.67 µM | 5.54 µM | 17.9 µM |  |  | 
15 | O=c1oc2ccccc2cc1C1=NN(S(=O)(=O)c2ccc([N+](=O)[O-])cc2)C(c2ccccc2)C1 (stereo unspecified) |  | 31.3 µM |  | Not Active |  | 37 µM | 46.6 µM |  | 41.2 µM |  |  | 
16 | CCC(=O)N1N=C(c2cc3ccccc3oc2=O)CC1c1ccccc1 (stereo unspecified) |  | 3.63 µM |  |  |  | 46.3 µM | 4.37 µM | 9.61 µM | 5.3 µM |  |  | 
17 | COc1ccc(NCC(=O)N2N=C(C)CC2c2ccccc2O)cc1 (stereo unspecified) |  | 22.3 µM |  |  |  | 45.5 µM | 51.6 µM | 39.1 µM | 9.87 µM |  |  | 
18 | CCN(CC)CC(=O)N1N=C(C)CC1c1ccccc1OC(C)=O (stereo unspecified) |  |  |  |  |  | 44.2 µM | 51.2 µM | 33.2 µM | 29.5 µM |  |  | inactive

Row | SMILES | IC50 (Bcap37; bcap37) | IC50 [1] | IC50 ([2]; pc-3) | IC50 (HepG2; hepg2) | IC50 ([3]; mgc-803) | IC50 (Bcap37; [7]) | IC50 [2, 8] | IC50 (HepG2; [9]) | IC50 [3, 10] | IC50 [4] | IC50 [5] | inhibition [6]
19 | CC1=NN(C(=O)CN2CCN(C)CC2)C(c2ccccc2O)C1 (stereo unspecified) |  | 2.1 µM |  | Not Active |  | 6.21 µM | 11.8 µM |  | 7.85 µM |  |  | 
20 | O=C(CN1CCC(Cl)CC1)N1N=C(c2cc3ccccc3oc2=O)CC1c1ccccc1 (stereo unspecified) |  | 57.8 µM | Not Active | Not Active | Not Active | 24.2 µM |  |  |  |  |  | 
21 | O=C(c1ccccc1Cl)N1N=C(c2cc3ccccc3oc2=O)CC1c1ccccc1 (stereo unspecified) |  | 13.1 µM |  |  |  | 9.3 µM | 6.37 µM | 5.44 µM | 6.64 µM |  |  | 
22 | CC(C)NCC(=O)N1N=C(c2cc3ccccc3oc2=O)CC1c1ccccc1 (stereo unspecified) |  | 3.52 µM |  |  |  | 2.21 µM | 1.87 µM | 6 µM | 10.3 µM |  |  | 
23 | CC1=NN(C(=O)CN2CCN(C(=O)OC(C)(C)C)CC2)C(c2ccccc2O)C1 (stereo unspecified) |  | 6.77 µM |  |  |  | 6.74 µM | 3.44 µM | 5 µM | 17.6 µM |  |  | 
24 | CC1=NN(S(=O)(=O)c2ccc([N+](=O)[O-])cc2)C(c2cc(Cl)ccc2O)C1 (stereo unspecified) |  | 41.2 µM |  | Not Active | Not Active | 52.3 µM | 44.2 µM |  |  |  |  | 
25 | CC1=NN(C(=O)CCl)C(c2cc(Br)ccc2O)C1 (stereo unspecified) |  | 3.17 µM |  |  |  | 32.3 µM | 8.89 µM | 16.3 µM | 13.5 µM |  |  | 
26 | CNCC(=O)N1N=C(c2cc3ccccc3oc2=O)CC1c1ccccc1 (stereo unspecified) |  | 3.15 µM |  |  |  | 4.22 µM | 2.3 µM | 24 µM | 12.8 µM |  |  | 
27 | COc1ccccc1C1CC(C)=NN1C(=O)CN(C(C)C)C(C)C (stereo unspecified) |  | 14.2 µM |  |  |  | 34.2 µM | 5.2 µM | 8.4 µM | 21.5 µM |  |  | 
28 | O=C(CCl)N1N=C(c2cc3ccccc3oc2=O)CC1c1ccccc1 (stereo unspecified) |  | 2.27 µM |  |  |  | 26.7 µM | 2.98 µM | 2.98 µM | 2.02 µM | 2.11 mM | 1.28 mM | 
29 | CCCNCC(=O)N1N=C(c2cc3ccccc3oc2=O)CC1c1ccccc1 (stereo unspecified) |  | 9.32 µM |  |  |  | 25.2 µM | 7.27 µM | 10.8 µM | 4.88 µM |  |  | 
30 | CC(C)CNCC(=O)N1N=C(c2cc3ccccc3oc2=O)CC1c1ccccc1 (stereo unspecified) |  | 3.17 µM |  |  |  | 6.3 µM | 1.92 µM | 9.97 µM | 29.7 µM |  |  | 
31 | O=C(CN1CCC(O)CC1)N1N=C(c2cc3ccccc3oc2=O)CC1c1ccccc1 (stereo unspecified) | Not Active |  | Not Active | Not Active | Not Active |  |  |  |  |  |  | inactive
32 | O=C(CN1CCSCC1)N1N=C(c2cc3ccccc3oc2=O)CC1c1ccccc1 (stereo unspecified) |  | 3.3 µM |  |  |  | 8.2 µM | 4 µM | 8.96 µM | 10.3 µM |  |  | 
33 | CCN(CC)CC(=O)N1N=C(c2cc3ccccc3oc2=O)CC1c1ccccc1 (stereo unspecified) |  | 5.57 µM |  |  |  | 3.5 µM | 6.41 µM | 11.4 µM | 8.52 µM |  |  | 
34 | CC1=NN(S(=O)(=O)c2ccc(C)cc2)C(c2cc(Br)cc(Br)c2O)C1 (stereo unspecified) | Not Active |  |  | Not Active | Not Active |  | 51.2 µM |  |  |  |  | inactive
35 | C=CCN(CC=C)CC(=O)N1N=C(C)CC1c1cc(Br)ccc1O (stereo unspecified) |  | 11.8 µM |  |  |  | 4.95 µM | 3.09 µM | 7.87 µM | 10.2 µM |  |  | 
36 | NC(=O)C1CCN(CC(=O)N2N=C(c3cc4ccccc4oc3=O)CC2c2ccccc2)CC1 (stereo unspecified) |  | 31.2 µM |  |  |  | 18.5 µM | 8.31 µM | 19.3 µM | 21.5 µM |  |  | 
